Assay outcomes (PubChem)
Most compounds without a hit are left out; they make up all but 2.5% or so of the library.
FLuc inhib CS: firefly luciferase enzyme inhibitors, primary screen, artefact control for luciferase-based inhibitor screens, biochemical, luminescence, ATPLite; 1.5% of 200,000 active; Luciferin 4-monooxygenase (Photinus pyralis), P08659; 10 min; inhibition, % at 10 µM;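 active = inhibition above about 50% when tested at 10 µM, limit read from the data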
PMI act: activators of human PMI, primary screen, biochemical, fluorescence intensity, near-Km mannose 6-phosphate. Mannose-6-phosphate isomerase (Homo sapiens), P34949. purified human PMI, coupled resazurin fluorescence, 20 min; hits give high values; 1 = vehicle control, 0 substrate-free wells. activation factor at 20 µM. 0.005% of 190,000 active;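 active = activation factor of 2 or more at 20 µM, relative to plate controls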
Target sequence (P34949 whole entry, looked up): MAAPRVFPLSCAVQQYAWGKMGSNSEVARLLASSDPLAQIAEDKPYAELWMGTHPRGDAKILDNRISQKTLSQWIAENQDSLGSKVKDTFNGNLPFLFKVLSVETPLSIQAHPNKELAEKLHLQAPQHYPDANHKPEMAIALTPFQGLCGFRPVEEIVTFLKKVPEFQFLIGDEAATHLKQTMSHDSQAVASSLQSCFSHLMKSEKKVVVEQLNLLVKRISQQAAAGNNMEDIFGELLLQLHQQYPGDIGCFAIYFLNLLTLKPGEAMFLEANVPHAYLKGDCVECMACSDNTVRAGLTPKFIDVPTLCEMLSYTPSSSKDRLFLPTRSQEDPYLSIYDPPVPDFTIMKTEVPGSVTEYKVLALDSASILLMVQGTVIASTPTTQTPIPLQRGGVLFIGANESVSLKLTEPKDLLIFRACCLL
FLuc stim CS: FLuc activators, initial screening, artefact control for FLuc-dependent activation tests, biochemical, ATPlite luminescence | ATPlite luciferase biochemical, 10 min; 0 = ATP-free wells, 1 = DMSO control | activation factor at 10 µM | 200,000 tested, under 10 active | Luciferin 4-monooxygenase (Photinus pyralis), P08659;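 active = luciferase activation factor, scaled between plate controls, of at least 2 with compound at 10 µM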
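Assay system: Luciferase/luciferin reagent mix; Medium: PBS as buffer for the ATP substrate; Dosing: test compounds dosed from 2 mM stocks in 100% DMSO; Times: 10 min, room temperature; Signal: luminescence from luciferase reaction; Read-out: luciferase activation; Controls: No-ATP low control, compound-free enzyme-plus-ATP high control.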
Diaphorase inh: diaphorase inhibitors and chemical oxidizers, primary screen, counter-screen for diaphorase-coupled primary assays, biochemical, uHTS, resorufin fluorescence | AID 1217, 2008 | diaphorase resazurin-to-resorufin fluorescence, NADH, 16 min; bacterial (C. kluyveri) enzyme, not human | inhibition, % at 20 µM | 0.69% of 190,000 active;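 active = primary screen inhibition at 20 µM above a set limit, cut at about 50% in these data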
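Assay system – diaphorase enzyme from Clostridium kluyveri · Amount – diaphorase 0.14 U/mL (working solution) · Times – reaction incubation of 16 min at room temperature · Controls – No-NADH positive control and DMSO neutral control · Signal – resorufin fluorescence 544/590 nm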
Diaphorase act: compounds boosting diaphorase resazurin reduction – biochemical, uHTS, resorufin fluorescence, counter-screen for diaphorase-coupled primary assays, primary screen. Diaphorase/resazurin coupled assay, 16 min; hits give high values; 1 = vehicle wells, 0 = NADH-free wells. activation factor at 20 µM. 0.005% of 190,000 active. AID 1229, 2008;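 active = diaphorase activity raised at least twofold by the compound at 20 µM; inactive = activation factor below 2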
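Test system: Clostridium kluyveri diaphorase, purified enzyme. Buffer or medium: 50 mM HEPES pH 7.4 buffer plus MgCl2 and Tween 20. Also added: 0.114 mM NADH and 0.1 mM resazurin, final amounts. Dosing: compound 20 µM once, DMSO 1%. Schedule: 16 min enzyme reaction, ambient temperature. Detection: fluorescence of resorufin, 544 nm excitation, 590 nm emission.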
PMI act satM6P: human PMI activators, high substrate, primary screen, biochemical, fluorescence intensity, near-saturating mannose 6-phosphate | Mannose-6-phosphate isomerase (Homo sapiens), P34949 | coupled PMI enzyme assay, resazurin fluorescence, 20 min; hits give high values; 1 = untreated enzyme, 0 = substrate-free blank | activation factor at 20 µM | 0.34% of 190,000 active;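 active = activation factor of 2 or more at 20 µM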
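assay system = human phosphomannose isomerase with PGI, G6PDH, diaphorase coupling enzymes | quantity = 15 ng/mL PMI | incubation = enzyme reaction with compound 20 min at room temperature | medium = HEPES pH 7.4 buffer with MgCl2 and Tween-20 | compound dosing = one concentration, 20 µM, in 1% DMSO | measured by = Diaphorase-driven resazurin-to-resorufin fluorescence, excitation 544, emission 590 nm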
Of the large screens only hits and unclear results are named; the others gave an inactive call.

O=C(NC(=S)Nc1nc2c(s1)CCCC2)c1ccccc1	FLuc inhib CS 63
COC(=O)[C@H](C)NC(=O)Nc1ccccc1C(F)(F)F	none
CC1=CC(=C2C(=O)c3ccccc3C2=O)C=C(C)O1	none
COc1ccc2nc(/N=C/c3c(C)[nH]n(-c4ccc(C)cc4)c3=O)sc2c1	FLuc inhib CS 59
Cc1nc2ccccc2n1C(=O)c1ccc(Cl)cc1[N+](=O)[O-]	Diaphorase inh 54
COC(=O)c1ccsc1NC(=O)c1ccccc1	none
CC(C)(C)c1ccc(C(=O)Nc2cnccn2)cc1	FLuc inhib CS 86
CCn1c(SCC(=O)OC(C)C)nnc1-c1ccccc1OC	none
Cc1cc(OCCCCNC(C)C)cc(C(C)C)c1	none
CSc1ccc(/C=N/NC(=O)c2cc(O)cc(O)c2)cc1	FLuc inhib CS 74
CC(C)=NOC(=O)c1ccc(-c2ccccc2)cc1	none
Cc1cc(NC(=O)CSc2nc(C3CC3)nc3sc(C)c(C)c23)no1	none
O=C(O)/C=C/c1cnn(-c2ccccc2)c1	none
Cc1nn(C(=O)c2ccc3c(c2)OCO3)c(N)c1-c1ccccc1	FLuc inhib CS 80
Cc1ccc(NC(=O)c2cc(F)c(F)cc2Cl)nc1	none
Cc1cc(/C=c2/sc3nc4ccccc4n3c2=O)c(C)n1-c1ccccn1	FLuc inhib CS 90, Diaphorase inh 52
NC(=O)c1ccsc1NC(=O)c1ccc2c(c1)CCCC2	FLuc inhib CS 91
COc1ccc(N2CC(C(=O)N/N=C/c3ccccc3)CC2=O)cc1 (configuration not stated)	none
Cc1ccc(-c2cn3cccnc3n2)cc1NC(=O)c1cccs1	none
CCN=C1NN=C(c2cc(C)n(Cc3ccco3)c2C)CS1	FLuc inhib CS 91
CN(C)c1cccc(-c2nnc(SCCCC#N)o2)c1	FLuc inhib CS 56
CCOC(=O)/C(=N/Nc1ccccc1)N1CCCc2ccccc21	PMI act satM6P 2.4
CCCCCCN1C=CC(=C2C(=O)c3ccccc3C2=O)C=C1	FLuc inhib CS 94
COc1cc2c(cc1NC(=O)C(C)Sc1ccc(NC(C)=O)cc1)oc1ccccc12 (configuration not stated)	Diaphorase inh 82
CC1(CC(=O)O)C(=O)N=C2C=CC=CN21 (configuration not stated)	none
CC(C)(C)NC(=O)CSc1nc(O)cc(=O)n1-c1ccccc1	none
Brc1cc2c(cc1/C=N/Nc1nc3ccccc3s1)OCO2	none
Cc1ccc(C)c(-n2c3nc(=O)[nH]c(=O)c-3cc3cc([N+](=O)[O-])ccc32)c1	Diaphorase inh 67
O=C(Nc1nncs1)c1cc2c(s1)CCC2	FLuc inhib CS 63
COc1ccccc1C(=O)Nc1nnc(-c2ccco2)s1	FLuc inhib CS 51
COC(=O)c1ccc(C(=O)NC(=S)Nc2nc3c(s2)CCCC3)cc1	none
Cc1cc(C)c2nc(N3CCC(C(=O)NCCCN4CC(C)CC(C)C4)CC3)sc2c1 (configuration not stated)	none
CCOc1ccc(N(CC(=O)NC2CCCC2)C(=O)CSc2nnc(COc3ccccc3)o2)cc1	none
CC(NC(=O)c1ccc(OC2CCN(C(=O)c3cccnc3)CC2)cc1)C1CC1 (configuration not stated)	none
Cc1ccc2[nH]c(=O)c(C(c3nnnn3CC3CCCO3)N3CCCc4ccccc43)cc2c1 (configuration not stated)	Diaphorase inh 80
CC(=O)c1sc(NC(=O)C2COc3ccccc3O2)nc1C (configuration not stated)	FLuc inhib CS 60
O=C(CSc1nc2ccccc2s1)Nc1ccc(Cl)c(C(=O)O)c1	PMI act satM6P 2.3
Cc1nc2ccc(Cl)cn2c1C(=O)NN	none
O=c1/c(=C\c2cccnc2)sc2nc3ccccc3n12	FLuc inhib CS 58
CC(=O)N1CCN(Cc2nc3cc(NC(=O)NC4CCCCC4)ccc3n2C)CC1	none
O=C(N/N=C/c1ccco1)c1ccccn1	none
Cc1ccc2[nH]c(=O)c(C(c3nnnn3CC3CCCO3)N3CCOCC3)cc2c1 (configuration not stated)	none
COc1cc(CN2CCNC(=O)C2CC(=O)O)cc(OC)c1 (configuration not stated)	Diaphorase inh 85
COc1ccc(C(=O)Nc2cc(OC)cc(OC)c2)cc1	FLuc inhib CS 66
CCOC(=O)c1c(C)nc2c3ccccc3ccn12	FLuc inhib CS 54
Cc1ccc(NC2c3ccccc3C(=O)N2CCN2CCOCC2)cc1 (configuration not stated)	none
O=C(CCN1CCCCC1)NNC(=S)NC(=O)c1ccc(Br)cc1	none
COc1cccc(N=c2oc3cc(O)ccc3cc2C(=O)NCC2CCCO2)c1 (configuration not stated)	none
CCCCC(C(=O)OCC)C(N)Cc1ccc(F)cc1 (configuration not stated)	none
Cc1csc(NC(=O)c2cncc(Br)c2)n1	FLuc inhib CS 50
N#Cc1c(-c2ccccc2)nc(SCC(=O)Nc2nnc(C(F)(F)F)s2)[nH]c1=O	none
CN(C)/C=C1/NC(=S)NC1=O	none
O=C(N/N=C/c1ccc([N+](=O)[O-])o1)c1cc(-c2ccc(-c3ccccc3)cc2)nc2ccccc12	FLuc inhib CS 93
NC(=O)c1cc(N=Nc2c(N)[nH]n(-c3c(Cl)cc(Cl)cc3Cl)c2=O)ccc1Cl	none
O=C(NC1CCCC1)c1cccc(NC(=O)c2ccco2)c1	none
O=C(N/N=C/c1ccccc1C(F)(F)F)c1ccc(O)cc1	FLuc inhib CS 55
CC1=[N+](C)c2c(ccc3cccnc23)C1(C)C	Diaphorase inh 65
Nc1nc(-c2ccccn2)nc(N)c1Cc1ccc(Cl)cc1Cl	none
COc1ccc(O)c(/C=C(\C#N)C(=O)Nc2cccnc2)c1	FLuc inhib CS 63
Cc1ccc2nc(NC(=O)c3ccccn3)sc2c1	FLuc inhib CS 95
Cc1ccsc1/C=N/NC(=O)c1ccccn1	none
